Assay results published in ChEMBL document CHEMBL2016484, “In vitro growth inhibition of human cancer cells by novel honokiol analogs” (Bioorg Med Chem, 2012).
Calls of active or inactive are those of the source. The calls are words filed in the database; no cut-off is given here.

What was measured:
[1] = test system: A549; assay: Cytotoxicity against human A549 cells by MTS assay; assay type: functional, cell-based; conditions: TDE = time-dependent effect
[2] = test system: UACC-903; assay: Cytotoxicity against human UACC-903 cells after 72 hrs by MTS assay; assay type: functional, cell-based; conditions: for IC50: UACC-903, 72 h
[3] = test system: HT-29; assay: Cytotoxicity against human HT-29 cells after 72 hrs by MTS assay; assay type: functional, cell-based; conditions: for IC50: HT-29, 72 h
[4] = test system: A549; assay: Cytotoxicity against human A549 cells after 24 hrs by MTS assay; assay type: functional, cell-based; conditions: for IC50: A549, 24 h
[5] = test system: UACC-903; assay: Cytotoxicity against human UACC-903 cells after 24 hrs by MTS assay; assay type: functional, cell-based; conditions: for IC50: UACC-903, 24 h
[6] = test system: A549; assay: Cytotoxicity against human A549 cells after 72 hrs by MTS assay; assay type: functional, cell-based; conditions: for IC50: A549, 72 h
[7] = test system: HT-29; assay: Cytotoxicity against human HT-29 cells after 24 hrs by MTS assay; assay type: functional, cell-based; conditions: for IC50: HT-29, 24 h
[8] = test system: HT-29; assay: Cytotoxicity against human HT-29 cells by MTS assay; assay type: functional, cell-based; conditions: TDE = time-dependent effect
[9] = test system: UACC-903; assay: Cytotoxicity against human UACC-903 cells by MTS assay; assay type: functional, cell-based; conditions: TDE = time-dependent effect
[10] = test system: A549; assay: Decrease in cyclin B1 protein level in synchronized human A549 cells after 18 hrs by Western blot analysis; assay type: functional, cell-based
Method in brief: (§1)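 A549 cells synchronized with nocodazole (0.5 μg/ml, 15 h), then treated with compound (0, 0.5, 1.0, 2.0, 5.0 μM; final DMSO 0.2%) for 18 h at 37 °C. RIPA lysates with protease inhibitors, 40 μg protein on 12% SDS-PAGE, probed with rabbit polyclonal anti-human CDK1 or cyclin B1, ECL detection, densitometry; three experiments on different passages.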

[11] = test system: A549; assay: Cell cycle arrest in synchronized human A549 cells assessed as accumulation at G2/M phase at 0.5 uM after 48 hrs by propidium iodide staining-based flow cytometric analysis (reference value: 18.2 +/- 2.1%); assay type: functional
[12] = test system: A549; assay: Cell cycle arrest in synchronized human A549 cells assessed as accumulation at G2/M phase after 48 hrs by propidium iodide staining-based flow cytometric analysis; assay type: functional
[13] = test system: A549; assay: Decrease in cyclin B1 protein level in synchronized human A549 cells at 2 uM after 18 hrs by Western blot analysis; assay type: functional, cell-based; method in brief: as §1
[14] = test system: A549; assay: Cell cycle arrest in synchronized human A549 cells assessed as accumulation at G1/G0 phase at 10 uM after 48 hrs by propidium iodide staining-based flow cytometric analysis (reference value: 40.6 +/- 4.6%); assay type: functional
[15] = test system: A549; assay: Cell cycle arrest in synchronized human A549 cells assessed as accumulation at G1/G0 phase at 0.5 uM after 48 hrs by propidium iodide staining-based flow cytometric analysis (reference value: 40.6 +/- 4.6%); assay type: functional
[16] = test system: A549; assay: Cell cycle arrest in synchronized human A549 cells assessed as accumulation at G2/M phase at 10 uM after 48 hrs by propidium iodide staining-based flow cytometric analysis (reference value: 18.2 +/- 2.1%); assay type: functional
[17] = test system: A549; assay: Cell cycle arrest in synchronized human A549 cells assessed as accumulation at S phase at 10 uM after 48 hrs by propidium iodide staining-based flow cytometric analysis (reference value: 41.2 +/- 3.1%); assay type: functional
[18] = test system: A549; assay: Cell cycle arrest in synchronized human A549 cells assessed as accumulation at S phase after 48 hrs by propidium iodide staining-based flow cytometric analysis; assay type: functional
[19] = test system: A549; assay: Cell cycle arrest in synchronized human A549 cells assessed as accumulation at G1/G0 phase at 2.5 uM after 48 hrs by propidium iodide staining-based flow cytometric analysis (reference value: 40.6 +/- 4.6%); assay type: functional
[20] = test system: A549; assay: Cell cycle arrest in synchronized human A549 cells assessed as accumulation at S phase at 0.5 uM after 48 hrs by propidium iodide staining-based flow cytometric analysis (reference value: 41.2 +/- 3.1%); assay type: functional
[21] = test system: A549; assay: Decrease in Cdk1 protein level in synchronized human A549 cells at 5 uM after 18 hrs by Western blot analysis; assay type: functional, cell-based; method in brief: as §1
[22] = test system: A549; assay: Cell cycle arrest in synchronized human A549 cells assessed as accumulation at G2/M phase at 2.5 uM after 48 hrs by propidium iodide staining-based flow cytometric analysis (reference value: 18.2 +/- 2.1%); assay type: functional
[23] = test system: A549; assay: Decrease in Cdk1 protein level in synchronized human A549 cells after 18 hrs by Western blot analysis; assay type: functional, cell-based; method in brief: as §1
[24] = test system: A549; assay: Cell cycle arrest in synchronized human A549 cells assessed as accumulation at S phase at 2.5 uM after 48 hrs by propidium iodide staining-based flow cytometric analysis (reference value: 41.2 +/- 3.1%); assay type: functional
[25] = test system: A549; assay: Decrease in cyclin B1 protein level in synchronized human A549 cells at 5 uM after 18 hrs by Western blot analysis; assay type: functional, cell-based; method in brief: as §1
[26] = test system: A549; assay: Decrease in Cdk1 protein level in synchronized human A549 cells at 2 uM after 18 hrs by Western blot analysis; assay type: functional, cell-based; method in brief: as §1

C=CCc1cc(-c2cccc(CC=C)c2O)ccc1OC
growth inhibition (GI) [1]: tde
growth inhibition (GI) [2]: Dose-dependent effect
IC50 [2]: 24.7 µM
growth inhibition (GI) [3]: Dose-dependent effect
IC50 [3]: 11.5 µM
growth inhibition (GI) [4]: Dose-dependent effect
IC50 [4]: 11.3 µM
growth inhibition (GI) [5]: Dose-dependent effect
IC50 [5]: 29 µM
growth inhibition (GI) [6]: Dose-dependent effect
IC50 [6]: 6.28 µM
growth inhibition (GI) [7]: Dose-dependent effect
IC50 [7]: 16.2 µM
growth inhibition (GI) [8]: tde
growth inhibition (GI) [9]: tde

C=CCc1cc(-c2ccc(OC)c(CC=C)c2)ccc1O
Activity [10]: Dose-dependent effect
Activity [11]: 7.2%
Activity [12]: Dose-dependent effect
Activity [13]: Active
growth inhibition (GI) [1]: tde
Activity [14]: 82.8%
growth inhibition (GI) [2]: Dose-dependent effect
IC50 [2]: 1.39 µM
Activity [15]: 69.8%
growth inhibition (GI) [3]: Dose-dependent effect
IC50 [3]: 2 µM
Activity [16]: 2.8%
Activity [17]: 14.3%
growth inhibition (GI) [4]: Dose-dependent effect
IC50 [4]: 2.47 µM
growth inhibition (GI) [5]: Dose-dependent effect
IC50 [5]: 3.05 µM
Activity [18]: Dose-dependent effect
Activity [19]: 75.7%
Activity [20]: 23%
growth inhibition (GI) [6]: Dose-dependent effect
IC50 [6]: 1.99 µM
Activity [21]: Active
Activity [22]: 4.2%
growth inhibition (GI) [7]: Dose-dependent effect
IC50 [7]: 3.19 µM
Activity [23]: Dose-dependent effect
Activity [24]: 20.2%
growth inhibition (GI) [8]: tde
growth inhibition (GI) [9]: tde
Activity [25]: Active
Activity [26]: Active

C=CCc1cc(-c2ccc(OC)c(CC=C)c2)c(O)c(-c2ccc(OC)c(CC=C)c2)c1
growth inhibition (GI) [1]: tde
growth inhibition (GI) [2]: Dose-dependent effect
IC50 [2]: 2.93 µM
growth inhibition (GI) [3]: Dose-dependent effect
IC50 [3]: 11.4 µM
growth inhibition (GI) [4]: Dose-dependent effect
IC50 [4]: 1.74 µM
growth inhibition (GI) [5]: Dose-dependent effect
IC50 [5]: 3.94 µM
growth inhibition (GI) [6]: Dose-dependent effect
IC50 [6]: 1.25 µM
growth inhibition (GI) [7]: Dose-dependent effect
IC50 [7]: 16.9 µM
growth inhibition (GI) [8]: tde
growth inhibition (GI) [9]: tde

C=CCc1ccc(O)c(-c2ccc(O)c(CC=C)c2)c1 [HONOKIOL]
Activity [10]: Dose-dependent effect
Activity [11]: 11.6%
growth inhibition (GI) [1]: tde
Activity [14]: 72.9%
growth inhibition (GI) [2]: Dose-dependent effect
IC50 [2]: 5.1 µM
Activity [15]: 50.5%
growth inhibition (GI) [3]: Dose-dependent effect
IC50 [3]: 13.2 µM
Activity [16]: 5.4%
Activity [17]: 21.7%
growth inhibition (GI) [4]: Dose-dependent effect
IC50 [4]: 12.5 µM
growth inhibition (GI) [5]: Dose-dependent effect
IC50 [5]: 7.45 µM
Activity [19]: 61.1%
Activity [20]: 37.9%
growth inhibition (GI) [6]: Dose-dependent effect
IC50 [6]: 7.75 µM
Activity [22]: 10.8%
growth inhibition (GI) [7]: Dose-dependent effect
IC50 [7]: 23.9 µM
Activity [23]: Dose-dependent effect
Activity [24]: 28.1%
growth inhibition (GI) [8]: tde
growth inhibition (GI) [9]: tde

C=CCc1ccc(O)c(-c2ccc(OC)c(CC=C)c2)c1 [METHYLHONOKIOL]
growth inhibition (GI) [1]: tde
growth inhibition (GI) [2]: Dose-dependent effect
IC50 [2]: 24.1 µM
growth inhibition (GI) [3]: Dose-dependent effect
IC50 [3]: 14.1 µM
growth inhibition (GI) [4]: Dose-dependent effect
IC50 [4]: 1.56 µM
growth inhibition (GI) [5]: Dose-dependent effect
IC50 [5]: 37.7 µM
growth inhibition (GI) [6]: Dose-dependent effect
IC50 [6]: 1.24 µM
growth inhibition (GI) [7]: Dose-dependent effect
IC50 [7]: 22.4 µM
growth inhibition (GI) [8]: tde
growth inhibition (GI) [9]: tde

C=CCc1cc(Br)c(O)c(-c2ccc(OC)c(CC=C)c2)c1
Activity [10]: Dose-dependent effect
Activity [11]: 11.4%
Activity [12]: Dose-dependent effect
Activity [13]: Active
growth inhibition (GI) [1]: tde
Activity [14]: 76.4%
growth inhibition (GI) [2]: Dose-dependent effect
IC50 [2]: 1.29 µM
Activity [15]: 55.8%
growth inhibition (GI) [3]: Dose-dependent effect
IC50 [3]: 1.87 µM
Activity [16]: 3%
Activity [17]: 20.7%
growth inhibition (GI) [4]: Dose-dependent effect
IC50 [4]: 1.73 µM
growth inhibition (GI) [5]: Dose-dependent effect
IC50 [5]: 2.98 µM
Activity [18]: Dose-dependent effect
Activity [19]: 63.1%
Activity [20]: 32.8%
growth inhibition (GI) [6]: Dose-dependent effect
IC50 [6]: 1.04 µM
Activity [21]: Active
Activity [22]: 6.3%
growth inhibition (GI) [7]: Dose-dependent effect
IC50 [7]: 3.99 µM
Activity [23]: Dose-dependent effect
Activity [24]: 30.6%
growth inhibition (GI) [8]: tde
growth inhibition (GI) [9]: tde
Activity [25]: Active
Activity [26]: Active

C=CCc1ccc(O)c(-c2cccc(CC=C)c2O)c1
growth inhibition (GI) [1]: tde
growth inhibition (GI) [2]: Dose-dependent effect
IC50 [2]: 17.4 µM
growth inhibition (GI) [3]: Dose-dependent effect
IC50 [3]: 12.4 µM
growth inhibition (GI) [4]: Dose-dependent effect
IC50 [4]: 2.04 µM
growth inhibition (GI) [5]: Dose-dependent effect
IC50 [5]: 22.3 µM
growth inhibition (GI) [6]: Dose-dependent effect
IC50 [6]: 1.08 µM
growth inhibition (GI) [7]: Dose-dependent effect
IC50 [7]: 17.4 µM
growth inhibition (GI) [8]: tde
growth inhibition (GI) [9]: tde
